Sampled rows, rich in hits. Any-hit rate of the full collection: about 2.4%.
NPY2 pot ag: NPY-Y2 potentiators or agonists, primary screen, cell-based; Neuropeptide Y receptor type 2 (Homo sapiens), P49146; cells expressing NPY-Y2, potentiator/agonist read-out; activation, % at 3.6 µM; actives 0.45% (n = 220,000); in the data active = activation above about 27%;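 also: cells stimulated with NPY near EC25 plus isoproterenol at EC100; 0% = vehicle plus submaximal agonist and 100% = vehicle plus saturating agonist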
Target sequence (P49146 whole entry, looked up): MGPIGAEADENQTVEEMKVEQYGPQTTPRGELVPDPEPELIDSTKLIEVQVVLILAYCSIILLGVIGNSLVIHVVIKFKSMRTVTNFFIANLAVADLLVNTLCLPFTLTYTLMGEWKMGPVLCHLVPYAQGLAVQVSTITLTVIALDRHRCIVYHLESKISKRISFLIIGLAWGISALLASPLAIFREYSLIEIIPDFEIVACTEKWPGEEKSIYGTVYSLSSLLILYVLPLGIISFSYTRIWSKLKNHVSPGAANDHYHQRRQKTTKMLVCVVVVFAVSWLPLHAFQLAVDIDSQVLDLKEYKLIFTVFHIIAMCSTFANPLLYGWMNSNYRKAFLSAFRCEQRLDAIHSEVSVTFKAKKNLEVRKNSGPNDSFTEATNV
NPY1 pot ag: NPY-Y1 receptor potentiators or agonists, primary screen, cell-based | activation, % at 3.6 µM | NPY-Y1 expressing cells, potentiator/agonist activation | actives 0.37% (n = 220,000) | AID 1304, 2008; in the data active = activation above about 33%, passing the limit was not always enough;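 also: cells stimulated with NPY at EC10 then isoproterenol at EC100; 0% = low agonist plus stimulus and 100% = saturating agonist plus stimulus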
NPY Y1 blocker: NPY-Y1 receptor antagonists, primary screen, cell-based; Neuropeptide Y receptor type 1 (Homo sapiens), P25929; actives 1% (n = 200,000); inhibition, % at 3.6 µM; HEK293-CNG Y1 cells, membrane potential fluorescence; NPY at EC95, then isoproterenol;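 active = inhibition above the campaign mean inhibition of all tested compounds plus 3 SD, cut at about 20% in these data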;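 also: 0% = DMSO wells given NPY plus isoproterenol and 100% = isoproterenol alone without NPY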
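Assay system: HEK293 cells with Y1 receptor plus CNG channel | Probe or stimulus: NPY (25 nM), isoproterenol (1 µM), Ro 20-1724 (25 µM) | Timing: Compound incubation 1 h at room temperature, readout 45 min post-stimulation | Measured by: Membrane-potential fluorescent dye readout | Benchmarks: High control isoproterenol alone, low control NPY with isoproterenol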
NPY-Y2 antag: NPY-Y2 receptor antagonists, primary screen, cell-based | actives 0.99% (n = 140,000) | NPY-Y2 expressing cells, antagonist mode | inhibition, % at 2.7 µM | AID 793, 2007 | Neuropeptide Y receptor type 2 (Homo sapiens), P49146;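 also: 0% = vehicle with agonist challenge and 100% = reference antagonist with challenge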
S1P4 antag: S1P4 receptor antagonists, primary screen, cell-based | Sphingosine 1-phosphate receptor 4 (Homo sapiens), O95977 | inhibition, % at 4.98 µM | S1P4-expressing cells, antagonist mode, reporter read-out | actives 0.26% (n = 220,000) | AID 1510, 2009; in the data active = inhibition above about 29%;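 also: 0% = wells stimulated with agonist and 100% = vehicle wells without agonist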
S1P4 agonist: S1P4 receptor agonists, primary screen, cell-based; Sphingosine 1-phosphate receptor 4 (Homo sapiens), O95977; S1P4-expressing cell line, agonist reporter assay; activation, % at 4.98 µM; actives 0.35% (n = 220,000); in the data active = activation above about 11%;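 also: 0% = DMSO vehicle and 100% = reference agonist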
NPY1 antag conf: NPY-Y1 receptor antagonists, retest of hits, confirmation, HEK293-CNG cells, membrane potential fluorescence, triplicate | cAMP; NPY challenge against isoproterenol-raised cAMP | shares compounds with NPY Y1 blocker | AID 1254, 2008 | inhibition, % at 3.6 µM | actives 21% (n = 1,200); in the data active = inhibition above about 20%;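 also: 0% = vehicle with agonist plus stimulus and 100% = stimulus alone without agonist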
NPY2 antag ctr: NPY-Y2 receptor antagonists, selectivity check, confirmation, counter-screen for NPY-Y1 antagonist project, HEK293-CNG cells, membrane potential fluorescence, triplicate; shares compounds with NPY Y1 blocker; antagonism; cells given NPY, then isoproterenol; inhibition, % at 3.6 µM; actives 28% (n = 1,200);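 also: 0% = DMSO with agonist challenge and 100% = reference antagonist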
The depositor's hits bear a star; nt = no result shown. Rule as the data show it, unless noted: active = inhibition above about 17%; inactive = the rest.

SMILES	NPY2 pot ag	NPY1 pot ag	NPY Y1 blocker	NPY-Y2 antag	S1P4 antag	S1P4 agonist	NPY1 antag conf	NPY2 antag ctr
Cc1nn(-c2ccccc2)nc1CNC(=O)C1CC1	-18.9	4.9	nt	nt	-3.1	-0.1	nt	nt
CC(C)C(O)(C#CCN1CCCCC1)c1ccccc1 (centres undefined)	10.9	-1.1	-1.6	2.8	-3.0	0.1	nt	nt
CCc1n[nH]c(=S)n1/N=C/c1ccc(N(C)c2ccccc2)cc1	-31.8	-15.7	35.2*	nt	-7.6	1.4	18.0	10.7
Cc1ccc(SCC(=O)N=C2NC(=O)CS2)cc1	-23.7	-21.1	23.1*	nt	2.8	1.1	13.7	11.1
COc1cccc(-c2nn(-c3ccccc3)cc2CN(C)Cc2c(C)nc3ccccn23)c1	-17.9	-55.4	23.2*	nt	-12.3	0.3	12.0	15.9
CCOC(=O)N1CCC(N(CCN(C)C)C(=S)Nc2cc(C)cc(C)c2)CC1	2.6	-20.3	-0.8	7.1	-9.3	1.1	nt	nt
O=C(COc1ccc(Cl)cc1)NCc1nnc(SCC(=O)N2CCCCCC2)o1	7.2	5.2	0.8	nt	-7.1	0.3	nt	nt
Cn1c(Oc2ccccc2NCc2cccc(Br)c2)cc(=O)n(C)c1=O	-9.0	-11.9	25.3*	4.9	-8.6	0.5	10.9	5.5
O=C(Cn1nc(-c2ccccc2)ccc1=O)Nc1ccc(-n2cnnn2)cc1	19.5	22.4	nt	nt	-3.5	-2.6	nt	nt
O=C1N(Cc2cccc(Cl)c2)C[C@@H]2C[C@@H](c3ccsc3)N3CCC[C@@]123	3.6	3.5	28.7*	nt	-11.4	1.8	3.6	5.0
Cn1ccnc1C1CCCCN1Cc1nc(-c2ccc3c(c2)OCO3)no1 (centres undefined)	-17.7	-21.1	42.3*	nt	-6.0	-2.4	26.6*	10.1
CCOC(=O)c1nnn(-c2nonc2N)c1CSc1ccccc1	-0.2	-19.6	7.7	0.7	-23.4	1.6	nt	nt
c1ccc(CNc2ncnc3sc4c(c23)CCCC4)nc1	-22.4	-3.7	19.9	nt	-3.2	0.9	nt	nt
O=C(COc1ccc(Br)cc1CNC1CCCCC1)NCCc1ccccc1	1.1	8.5	27.0*	nt	-3.9	-1.4	17.9	12.6
Cn1c(N)c(C(=O)Nc2ccc3ccccc3c2)sc1=S	7.3	4.6	-3.5	-1.4	-10.8	0.1	nt	nt
CNCc1cc(Cl)cc(OC)c1OC(C)C	-8.2	-5.4	24.3*	nt	-5.5	-1.7	24.1*	9.8
CCCSc1nc(-n2ncc(C#N)c2N)c2c3c(sc2n1)CCC(C)C3 (centres undefined)	-27.7	-54.5	21.1*	12.2	-1.6	1.2	6.1	10.6
CC(C)Oc1cccc(C(=O)C2CCCN(Cc3cccn3-c3ccccn3)C2)c1 (centres undefined)	-22.1	-57.5	48.9*	nt	-1.8	0.6	44.0*	39.7*
O=C(c1ccc(C(F)(F)F)cc1)C1CCCN(Cc2cccn2-c2ncccn2)C1 (centres undefined)	-28.6	-21.2	23.0*	nt	-12.9	0.6	15.9	17.9*
O=C(O)CC(Cc1ccccc1)c1ccc2c(c1)OCO2 (centres undefined)	-28.5	-20.6	23.0*	7.9	-9.1	1.0	13.2	11.8
O=C(NC1CCCCC1)C1c2ccccc2C(=O)N1Cc1ccc2c(c1)OCO2 (centres undefined)	-9.0	-10.1	4.5	nt	2.7	-0.6	nt	nt
CC(=O)Nc1ccc(S(=O)(=O)Nc2nc(C)cc(-n3nc(C)cc3C)n2)cc1	-5.9	-20.6	22.4*	5.2	-0.9	0.8	9.5	9.5
N#Cc1nc(Cc2ccccc2)oc1N1CCN(c2ccccc2)CC1	-1.3	-11.1	13.9	11.6	6.9	0.0	nt	nt
COc1ccc(C2C(Oc3ccccc3)C(=O)N2c2cc(C)ccc2C)cc1OC (centres undefined)	-4.2	3.5	22.4*	9.8	-25.1	1.2	18.8	9.2
Cc1c(NC(=O)CS(=O)(=O)c2ccccc2)c(=O)n(-c2ccccc2)n1C	-3.5	6.2	-2.0	nt	-10.8	1.4	nt	nt
SMILES	NPY2 pot ag	NPY1 pot ag	NPY Y1 blocker	NPY-Y2 antag	S1P4 antag	S1P4 agonist	NPY1 antag conf	NPY2 antag ctr
O=C(CSc1cccc[n+]1[O-])C12CC3CC(CC(C3)C1)C2	2.0	16.4	-2.0	nt	8.7	1.3	nt	nt
O=c1c([N+](=O)[O-])c(N2CCCC2)c2ccccc2n1-c1ccccc1	-8.5	-5.2	-2.9	nt	-2.6	-0.2	nt	nt
O=C(O)c1ccccc1C(=O)Nc1ccccc1	13.1	10.0	-0.7	2.2	1.9	-1.6	nt	nt
CCCCNC(=O)C1CC(c2cccc([N+](=O)[O-])c2)=NO1 (centres undefined)	-3.5	-16.4	4.7	3.4	0.4	2.8	nt	nt
O=C(COc1ccccc1)N(CCc1ccccc1)c1nc(-c2ccc(F)cc2)cs1	-31.6	-44.8	37.3*	7.8	-22.1	1.6	12.9	19.4*
Cc1cc2cc(C)c(NCCNC(=O)c3ccccc3)nc2cc1C	-53.2	-58.8	45.5*	nt	-14.6	1.4	31.8*	37.3*
Cc1nc(N2CCCCC2)c2c(C)c(C(=O)Nc3ccccc3C(F)(F)F)sc2n1	-37.2	-47.5	26.9*	nt	3.4	-0.8	22.3*	14.7
O=[N+]([O-])c1ccccc1N/N=C\c1ccccc1Cl	-1.6	-6.9	0.9	1.6	-35.6	-1.0	nt	nt
CN(CCO)c1cc(N2CCCCC2)c2nonc2c1[N+](=O)[O-]	-4.5	4.5	4.7	nt	-14.0	0.1	nt	nt
CC(C)Oc1cccc(C(=O)C2CCCN(Cc3cnn(C(C)C)c3)C2)c1 (centres undefined)	-10.4	1.3	4.3	nt	-5.7	-1.9	nt	nt
CC(=O)c1sc(C(C)(C)C)cc1NC(=O)c1ccccc1C(=O)O	1.2	3.3	nt	nt	-2.4	0.4	nt	nt
Cc1ccc(CN(C(=O)Cn2nnc3ccccc32)C(C(=O)NCc2ccco2)c2ccc(C)o2)cc1 (centres undefined)	-6.0	-3.1	1.1	2.1	-13.2	0.2	nt	nt
Cc1cc(NC(=O)CSc2nc(N)c(NC(=O)c3ccccc3)c(=O)[nH]2)no1	-5.9	-5.4	4.2	nt	7.3	-0.4	nt	nt
O=C(O)c1ccc(N/N=C/C2=Cc3ccccc3OC2)cc1	17.7	27.2	nt	nt	1.5	1.0	nt	nt

Screens as filed in PubChem.
